Data from PMC8799877 (Acta Pharmaceutica Sinica. B, 2021).

Experiments:
[1] = target: BRD4(2) (Homo sapiens, UniProt O60885); test: HTRF bromodomain binding assay, BRD4
[2] = target: BRD4(1) (Homo sapiens, UniProt O60885); test: HTRF bromodomain binding assay, BRD4
[3] = target: BRD4 (Rattus norvegicus, UniProt A0A8I6A216); test: Cellular thermal shift assay; format: cell-based; conditions: NRCFs, 10 μmol/L, 4 h, heated from 43 to 61 °C
[4] = MTT cytotoxicity / cell viability in NRCFs; format: cell-based; conditions: Sprague-Dawley, rat, primary neonatal rat cardiac fibroblasts (NRCFs)
[5] = MTT cytotoxicity / cell viability in NRCMs; format: cell-based; conditions: Sprague-Dawley, rat, primary neonatal rat cardiac myocytes (NRCMs)
[6] = In vivo pharmacokinetic study; design: species or system male Sprague-Dawley rats; conditions: for CL_F_pred / Vz_F_pred: rats
How it was run: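 Male SD rats (n = 3) dosed iv at 2 mg/kg or orally at 10 mg/kg. Plasma separated by centrifugation at 4 °C, 6000 rpm, 8 min, and analysed by LC–MS. Parameters reported as mean ± SD.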

[7] = tested on: NRCFs; test: Ang II-induced cardiac fibroblast activation; format: cell-based, rat; conditions: immunofluorescent staining
How it was run: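 Treated neonatal rat cardiac fibroblasts fixed in 4% paraformaldehyde overnight, permeabilised with 0.1% Triton X-100 10 min, blocked in 5% BSA 20 min. Anti-α-SMA (1:300) at 4 °C overnight, then Alexa Fluor 488 goat anti-rabbit IgG (1:200) 2 h in the dark, DAPI 15 min. Imaged by laser confocal microscopy; n = 3.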

[8] = tested on: NRCFs; test: Wound scratch migration assay; format: cell-based, rat; conditions: C-34 1 μmol/L or JQ1 0.2 μmol/L, Ang II 12 or 24 h
[9] = tested on: TGF-β1/Smad2/3 signaling pathway; test: Ang II-induced TGF-β1/Smad2/3 signaling in NRCFs; format: cell-based, rat; conditions: pretreatment, Western blot
How it was run: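 Fibroblasts from hearts of 1–3-day-old neonatal SD rats: trypsin (0.8 mg/mL, 4 °C overnight), then collagenase II (0.8 mg/mL), 2 h differential plating. Treated cells lysed in RIPA, protein by BCA, 10% SDS-PAGE, nitrocellulose, 5% nonfat milk block 2 h, primary antibodies 4 °C overnight, secondary 1:10,000 2 h, chemiluminescence, densitometry.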

[10] = tested on: MV4-11 and RS411 acute leukemia xenograft models; conditions: 5 mg/kg; cited from earlier work
[11] = male, Sprague-Dawley, rat, plasma, iv, 2 mg/kg
[12] = male, Sprague-Dawley, rat, plasma, po, 10 mg/kg

| SMILES | IC50 [1] | also measured |
| --- | --- | --- |
| OCCNc1nc(-c2ccc(Cl)cc2)c2ccccc2n1 [Compound 6] | 8.314 ± 0.016 µM |  |
| CC(C)(CO)Nc1nc(-c2ccc(Cl)cc2)c2ccccc2n1 [Compound 7] | 12.4 ± 1.09 µM |  |
| NC(=O)CNc1nc(-c2ccc(Cl)cc2)c2ccccc2n1 [Compound 8] | 4.55 ± 0.658 µM | fold more potent than compound 5 (BRD4(2) IC50) ([1]; vs compound 5): about 4 fold |
| Clc1ccc(-c2nc(NCCc3c[nH]c4ccccc34)nc3ccccc23)cc1 [Compound 9] | 14.8 ± 1.17 µM |  |
| Clc1ccc(-c2nc(NCc3ccco3)nc3ccccc23)cc1 [Compound 10] | 13.3 ± 1.12 µM |  |
| COC(=O)c1ccc(CNc2nc(-c3ccc(Cl)cc3)c3ccccc3n2)cc1 [Compound 11] | 9.04 ± 0.956 µM |  |
| COC(=O)c1ccc(Nc2nc(-c3ccc(Cl)cc3)c3ccccc3n2)cc1 [Compound 12] | 7.05 ± 0.848 µM |  |
| O=C(O)c1ccc(Nc2nc(-c3ccc(Cl)cc3)c3ccccc3n2)cc1 [Compound 13] | 3.05 ± 0.484 µM |  |
| Oc1ccc(Nc2nc(-c3ccc(Cl)cc3)c3ccccc3n2)cc1 [Compound 14] | 4.31 ± 0.18 µM |  |
| Clc1ccc(-c2nc(Nc3ccccc3)nc3ccccc23)cc1 [Compound 15] | 10.6 ± 0.367 µM |  |
| Cc1ccc(Nc2nc(-c3ccc(Cl)cc3)c3ccccc3n2)cc1 [Compound 16] | 8.62 ± 0.164 µM |  |
| CC(C)c1ccc(Nc2nc(-c3ccc(Cl)cc3)c3ccccc3n2)cc1 [Compound 17] | 12.9 ± 0.947 µM |  |
| Clc1ccc(-c2nc(Nc3ccc(Br)cc3)nc3ccccc23)cc1 [Compound 18] | 7.02 ± 0.517 µM |  |
| NS(=O)(=O)c1ccc(Nc2nc(-c3ccc(Cl)cc3)c3ccccc3n2)cc1 [Compound 19] | 1.53 ± 0.185 µM | IC50 [2]: 3.37 ± 0.528 µM; fold more active in comparison to compound 15 (BRD4(2) IC50) ([1]; vs compound 15): about 7 fold |
| O=S(=O)(c1ccc(Nc2nc(-c3ccc(Cl)cc3)c3ccccc3n2)cc1)N1CCOCC1 [Compound 20] | 3.88 ± 0.589 µM |  |
| NS(=O)(=O)c1cccc(Nc2nc(-c3ccc(Cl)cc3)c3ccccc3n2)c1 [Compound 21] | > 20 µM |  |
| NS(=O)(=O)c1ccc(Nc2nc(-c3ccccc3Cl)c3ccccc3n2)cc1 [Compound 23] | 19.7 ± 1.3 µM |  |
| NS(=O)(=O)c1ccc(Nc2nc(-c3cccc(Cl)c3)c3ccccc3n2)cc1 [Compound 24] | 15.1 ± 1.18 µM |  |
| Cc1ccc2nc(Nc3ccc(S(N)(=O)=O)cc3)nc(-c3ccc(Cl)cc3)c2c1 [Compound 25] | 12.6 ± 0.307 µM |  |
| NS(=O)(=O)c1ccc(Nc2nc(-c3ccc(Br)cc3)c3ccccc3n2)cc1 [Compound 26] | 1.63 ± 0.212 µM | IC50 [2]: 1.6 ± 0.205 µM |
| NS(=O)(=O)c1ccccc1Nc1nc(-c2ccc(Br)cc2)c2ccccc2n1 [Compound 27] | 3.21 ± 0.206 µM |  |
| NS(=O)(=O)c1ccc(Nc2nc(-c3ccc(F)cc3)c3ccccc3n2)cc1 [Compound 28] | 0.242 ± 0.049 µM | IC50 [2]: 0.286 ± 0.046 µM; BRD4 thermal stabilization (CETSA, Western blot) [3]: could efficiently stabilize BRD4 from 43 to 61 °C; IC50 at 24 h [4]: 48.2 ± 1.68 µM; IC50 at 24 h [5]: 19.1 ± 1.4 µM; AUC(0-inf) [6, 11]: 7130 ng·h/mL; AUC(0-t) [6, 11]: 7100 ng·h/mL; Cmax [6, 11]: 2820 ng/mL; MRT last [6, 11]: 3.46 h; half-life [6, 11]: 3.13 h; bioavailability ([6]; male, Sprague-Dawley, rat, plasma, oral, 10 mg/kg): 43.1%; AUC(0-inf) [6, 12]: 15400 ng·h/mL; AUC(0-t) [6, 12]: 15300 ng·h/mL; Cmax [6, 12]: 2170 ng/mL; MRT last [6, 12]: 4.27 h; Tmax [6, 12]: 2.67 h; half-life [6, 12]: 1.77 h; CL_F_pred ([6]; iv 2 mg/kg): 4.67 mL/min/kg; Vz_F_pred ([6]; iv 2 mg/kg): 1.27 L/kg; CL_F_pred ([6]; po 10 mg/kg): 12 mL/min/kg; Vz_F_pred ([6]; po 10 mg/kg): 1.77 L/kg |
| NS(=O)(=O)c1ccccc1Nc1nc(-c2ccc(F)cc2)c2ccccc2n1 [Compound 29] | 0.589 ± 0.052 µM | IC50 [2]: 0.615 ± 0.127 µM |
| N#Cc1ccc(-c2nc(Nc3ccc(S(N)(=O)=O)cc3)nc3ccccc23)cc1 [Compound 30] | 0.688 ± 0.016 µM | IC50 [2]: 0.588 ± 0.024 µM |

| SMILES | IC50 [1] | also measured |
| --- | --- | --- |
| NS(=O)(=O)c1ccc(Nc2nc(-c3ccc(C(F)(F)F)cc3)c3ccccc3n2)cc1 [Compound 31] | 0.424 ± 0.038 µM | IC50 [2]: 0.687 ± 0.054 µM |
| NS(=O)(=O)c1ccc(Nc2nc(-c3ccccc3)c3ccccc3n2)cc1 [Compound 32, 4-((4-Phenylquinazolin-2-yl)amino)benzenesulfonamide] | 10.3 ± 1.01 µM |  |
| Cc1ccc(-c2nc(Nc3ccc(S(N)(=O)=O)cc3)nc3ccccc23)cc1 [Compound 33, 4-((4-(p-Tolyl)quinazolin-2-yl)amino)benzenesulfonamide] | 3.23 ± 0.089 µM |  |
| Cc1ccc(-c2nc(Nc3ccc(S(N)(=O)=O)cc3)nc3ccc(C)cc23)cc1 [Compound 34, 4-((6-Methyl-4-(p-tolyl)quinazolin-2-yl)amino)benzenesulfonamide] | 13.6 ± 1.13 µM |  |
| COc1ccc(-c2nc(Nc3ccc(S(N)(=O)=O)cc3)nc3ccccc23)cc1 [Compound 35, 4-((4-(4-Methoxyphenyl)quinazolin-2-yl)amino)benzenesulfonamide] | 8.12 ± 0.084 µM |  |
| COc1ccc(-c2nc(Nc3ccccc3S(N)(=O)=O)nc3ccccc23)cc1 [Compound 36] | 9.91 ± 0.996 µM |  |
| CNC(=O)c1ccc(-c2nc(Nc3ccc(S(N)(=O)=O)cc3)nc3ccccc23)cc1 [Compound 37] | 3.65 ± 0.562 µM |  |
| COC(=O)c1ccc(-c2nc(Nc3ccc(S(N)(=O)=O)cc3)nc3ccccc23)cc1 [Compound 38] | 5.17 ± 0.614 µM |  |
| COC(=O)c1ccc(-c2nc(Nc3ccccc3S(N)(=O)=O)nc3ccccc23)cc1 [Compound 39] | 3.33 ± 0.522 µM |  |
| COC(=O)c1cccc(-c2nc(Nc3ccc(S(N)(=O)=O)cc3)nc3ccccc23)c1 [Compound 40] | 7.62 ± 0.882 µM |  |
| NS(=O)(=O)c1ccc(Nc2nc(-c3cccc4ccccc34)c3ccccc3n2)cc1 [Compound 41, 4-((4-(Naphthalen-1-yl)quinazolin-2-yl)amino)benzenesulfonamide] | 4.76 ± 0.678 µM |  |
| NS(=O)(=O)c1ccc(Nc2nc(-c3ccc(OCc4ccccc4)cc3)c3ccccc3n2)cc1 [Compound 42, 4-((4-(4-(Benzyloxy)phenyl)quinazolin-2-yl)amino)benzenesulfonamide] | > 20 µM |  |
| O=C(O)c1ccc(Nc2nc(-c3ccc(F)cc3)c3ccccc3n2)cc1 [Compound 43, 4-((4-(4-Fluorophenyl)quinazolin-2-yl)amino)benzoic acid] | 0.925 ± 0.081 µM | IC50 [2]: 4.47 ± 0.361 µM |
| O=C(O)c1ccc(CNc2nc(-c3ccc(F)cc3)c3ccccc3n2)cc1 [Compound 44, 4-(((4-(4-Fluorophenyl)quinazolin-2-yl)amino)methyl)benzoic acid] | 2.07 ± 0.625 µM | IC50 [2]: 5.13 ± 0.626 µM |
| CC(C)c1ccc(Nc2nc(-c3ccc(F)cc3)c3ccccc3n2)cc1 [Compound 45] | 5.27 ± 0.367 µM |  |
| NS(=O)(=O)c1ccc(CNc2nc(-c3ccc(F)cc3)c3ccccc3n2)cc1 [Compound 46] | 6.12 ± 0.258 µM |  |
| NS(=O)(=O)c1ccc(CCNc2nc(-c3ccc(F)cc3)c3ccccc3n2)cc1 [Compound 47] | 18.63 ± 0.047 µM |  |
| O=S(=O)(c1ccccc1Nc1nc(-c2ccc(F)cc2)c2ccccc2n1)N1CCOCC1 [Compound 48] | 6.69 ± 0.825 µM |  |
| O=S(=O)(c1ccc(Nc2nc(-c3ccc(F)cc3)c3ccccc3n2)cc1)N1CCOCC1 [Compound 49] | 1.33 ± 0.628 µM | IC50 [2]: 5.95 ± 0.248 µM |
| O=C(c1ccc(Nc2nc(-c3ccc(F)cc3)c3ccccc3n2)cc1)N1CCOCC1 [Compound 50] | 3.07 ± 0.584 µM |  |
| NS(=O)(=O)c1ccc(Nc2nc(Nc3ccc(Br)cc3)c3ccccc3n2)cc1 [Compound 52] | 9.85 ± 0.993 µM | fold decrease on potency vs compound 26 (BRD4(2) IC50) ([1]; vs compound 26): ~6 fold |
| Cc1sc2c(c1C)C(c1ccc(Cl)cc1)=N[C@@H](CC(=O)OC(C)(C)C)c1nnc(C)n1-2 [JQ1] |  | BRD4 thermal stabilization (CETSA, Western blot) [3]: in close accordance with that obtained for JQ1; α-SMA fluorescence intensity after Ang II stimulation [7]: this effect was reversed; Ang II-induced cell migration (wound scratch assay) [8]: effectively inhibited the enhanced cell migration induced by Ang II; Ang II-induced upregulation of TGF-β1, p-Smad2 and p-Smad3 [9]: comparable to those by JQ1 treatment |
| Cc1nnc2n1-c1sc(C#Cc3cnn(CCCC#Cc4cccc5c4CN(C4CCC(=O)NC4=O)C5=O)c3)c(Cc3ccccc3)c1COC2 (stereo not drawn) [QCA570] |  | tumor regression [10]: complete and long-lasting tumor regression |
